TAAR1 antagonist = human TAAR1 antagonists, primary screen, Fluo-8 calcium fluorescence, CHO RD-HGA16 cells; Trace amine-associated receptor 1 (Homo sapiens), Q96RJ0; antagonist; inhibition, % at 3 µM; 360,000 compounds, 1.5% hits; AID 624466, 2012;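 active means inhibition above a per-plate cutoff, the mean inhibition of test compounds on that plate plus 3 SD, cut at about 49% in these data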;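 further: 0% = DMSO plus EC80 beta-PEA response and 100% = DMSO alone without agonist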
Target sequence (Q96RJ0 whole entry, looked up): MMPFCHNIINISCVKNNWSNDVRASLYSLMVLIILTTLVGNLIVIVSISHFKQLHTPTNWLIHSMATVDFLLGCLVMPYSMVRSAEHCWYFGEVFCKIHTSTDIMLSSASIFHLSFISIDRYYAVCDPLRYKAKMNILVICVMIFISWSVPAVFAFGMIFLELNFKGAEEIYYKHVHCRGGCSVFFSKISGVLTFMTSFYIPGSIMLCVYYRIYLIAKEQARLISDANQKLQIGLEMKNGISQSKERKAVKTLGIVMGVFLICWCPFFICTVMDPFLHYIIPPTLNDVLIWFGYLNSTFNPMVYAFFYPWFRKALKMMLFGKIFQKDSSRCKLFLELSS
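Test system – hTAAR1-expressing CHO RD-HGA16 cells, Gα16-coupled · Also added – β-PEA at EC80 concentration, post-compound challenge · Compound – 3 µM, single point · Incubation – dye loading 75 min at 37 °C, then 30 min room temperature · Measured by – Fluo-8 intracellular calcium dye fluorescence, real-time kinetic reads · Benchmarks – vehicle and agonist controls · Replicates – singlicate, one well per test compound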
OX1R antag-1 = antagonists of human orexin 1 receptor (OX1R). OX1R-expressing cells, FRET antagonist read-out. inhibition, % at 6.6 µM. 330,000 compounds, 1.8% hits; in the data active means inhibition mostly above about 38%, no sharp cut-off; inactive means mostly below about 40%;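 further: 0% = agonist challenge alone and 100% = reference antagonist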
NTR1 ag = agonists of human NTR1, primary screen, imaging, U2OS cells, beta-arrestin-GFP, high content | Neurotensin receptor type 1 (Homo sapiens), P30989 | NTR1-U2OS beta-arrestin-GFP spot imaging, agonist mode | 330,000 compounds, 0.17% hits | activation, % at 20 µM;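 active means activation at or above 40% of the spot to cytoplasm intensity ratio, with at least 20 cells analyzed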;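 further: 0% = DMSO without peptide and 100% = 100 nM NTR1 peptide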
OX1R antag-2 = OX1R (HCRTR1) antagonists, primary screen, fluorescence, CHO/OX1R cells, Fluo-8 calcium, orexin A. Fluo-8 calcium fluorescence. 330,000 compounds, 0.43% hits. AID 434989, 2010. inhibition, % at 5 µM. Orexin/Hypocretin receptor type 1 (Homo sapiens), O43613;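 active means inhibition above its plate's threshold, mean inhibition of all tested compounds on the plate plus 3 SD, cut at about 37% in these data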;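 further: 0% = orexin A challenge wells and 100% = SB-334867-A antagonist wells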
TAAR1 ag = human TAAR1 agonists, primary screen, Fluo-8 calcium fluorescence, CHO RD-HGA16 cells; Trace amine-associated receptor 1 (Homo sapiens), Q96RJ0; vehicle wells 0%, saturating PEA agonist 100%; activation, % at 3 µM; 360,000 compounds, 0.99% hits; AID 624467, 2012;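 active means activation above the mean activation of all test compounds in the run plus 3 SD, cut at about 38% in these data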
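Test system: RD-HGA16 (CHO) cells co-expressing Gα16 and hTAAR1 / Benchmarks: DMSO vehicle as 0%, PEA at EC100 as 100% / Repeats: no replicates (n 1) / Measure: % activation from peak over basal fluorescence ratio, DMSO-to-PEA scaled / Timing: 17-24 h plating, Fluo-8 75 min 37 °C, 30 min RT / Technique: kinetic Fluo-8 calcium fluorescence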
CHO parental Ca = ATP-evoked calcium signal inhibitors, parental CHO, primary screen, counter-screen for OX1R antagonist project, cell-based, fluorescence, Fluo-8 calcium dye. parental CHO-K1, ATP-induced calcium, Fluo-8 fluorescence. 330,000 compounds, 0.63% hits. inhibition, % at 5.6 µM;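 active means inhibition above that plate's mean sample inhibition plus 3 SD, cut at about 26% in these data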;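 further: 0% = ATP-challenged DMSO wells and 100% = DMSO wells without ATP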
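material = parental CHO cells | also added = ATP as calcium-mobilizing challenge | dosing = single point at 5.6 µM | detection = intracellular calcium via Fluo-8 no-wash fluorescent dye | read-out = % inhibition | benchmarks = low control ATP plus DMSO, high control DMSO only | repeats = one well per compound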
* marks the source's active call; other numbers are inactive results; nt = no result shown. Shown are actives, neighbours in structure and some others; about 4% of the full set was active somewhere.

SMILES	TAAR1 antagonist	OX1R antag-1	NTR1 ag	OX1R antag-2	TAAR1 ag	CHO parental Ca
COc1ccc(CNC(=O)C2CCN(C(=O)Cc3ccccc3)CC2)cc1	-12	11	-1	-11	1	-13
COc1ccc(Br)cc1C(=O)Nc1cccc(NC(=O)c2ccco2)c1	31	44*	4	-11	11	-9
Cc1noc(C)c1C(=O)OCC(=O)Nc1ccccc1SCC#N	12	0	-3	20	25	-5
CCc1ccc(/C=C/C(=O)C2C(=O)c3ccccc3C2=O)cc1	14	22	0	8	21	35*
O=C(CSc1nnc(-c2ccco2)n1-c1ccccc1Cl)Nc1cccc(C(=O)O)c1	-10	-3	2	3	1	-2
NC(=O)c1c(NC(=O)c2ccc(F)cc2Cl)sc2c1CCC2	-4	44*	1	-16	-3	-16
O=C(NCCc1ccccc1)c1ccc(NC(=O)C2CCCCC2)cc1	49*	nt	nt	nt	5	nt
CCN(CC)C(=O)C1=C(C)N(CCCN2CCCC2=O)C(=O)C(CC(=O)NCc2cccs2)C1 (stereo not given)	-24	nt	nt	nt	2	nt
COc1ccc2c(c1)CCc1sc(NC(=O)c3ccco3)nc1-2	nt	29	2	-17	nt	4
CCn1c(SCC(=O)N2CCC(C)CC2)nc2c(c1=O)SC(C)C2 (stereo not given)	-61	25	2	-28	-1	-13
OC1(c2ccccc2)CNCCc2ccccc21 (stereo not given)	5	-8	0	-3	2	-6
COc1cccc2c1C(=O)c1c(O)c3c(c(O)c1C2=O)C[C@@](O)(C(=O)CO)C[C@@H]3O[C@H]1C[C@H](N)[C@H](O)[C@H](C)O1	12	44*	-3	27	7	24
O=C(Nc1nc(-c2ccccc2Cl)cs1)c1cccnc1	8	15	2	-14	41*	-15
CCCCCNC(=O)c1ccc2c(=O)[nH]c3c(C(=O)NCC4CCCO4)sc(=S)n3c2c1 (stereo not given)	-8	79*	4	-27	13	2
N/C(=N\c1nc2ccccc2o1)NC(=O)c1ccccc1	-5	11	-2	-28	16	-34
Cc1ccc(C(=O)Nc2ccccc2C(=O)O)cc1NC(=O)COc1c(C)cccc1C	31	41*	2	-21	20	-8
COc1ccnc(Oc2ccc(F)cc2)c1C(=O)N/C=N/OCc1ccc(F)cc1	19	5	0	3	49*	-7
CC(=O)OCCN(C)c1cc(SC(C)C)c2nonc2c1[N+](=O)[O-]	20	27	1	-21	1	-1
O=C(COC(=O)c1ccc2c(c1)S(=O)(=O)c1ccccc1C2=O)NC1CC1	7	51*	-1	-21	0	-15
CCCCN(C(=O)/C=C/c1ccc(OC)cc1)C1CCS(=O)(=O)C1 (stereo not given)	-30	20	0	-12	1	-20
O=c1c2ccccc2[nH]c(=S)n1C1CCCCC1	26	-3	3	-19	40*	11
CCc1cc(-c2[nH]ncc2-c2ccc([N+](=O)[O-])cc2)c(O)cc1OC	nt	17	21	-10	nt	60*
CC[n+]1c(/C=C/c2ccc(OC)c(OC)c2)ccc2ccccc21	-21	65*	1	-23	0	-4
Cc1cc(C)c(NC(=O)CCc2c(C)noc2C)c(C)c1	2	2	0	-11	1	-5
O=C(CCCNS(=O)(=O)c1cccc2nsnc12)NC1CCCCC1	8	80*	2	-20	1	-12
SMILES	TAAR1 antagonist	OX1R antag-1	NTR1 ag	OX1R antag-2	TAAR1 ag	CHO parental Ca
CCCCCOC(=O)c1c(N)n(CCOC)c2nc3ccccc3nc12	-16	33	0	-32	11	-8
COc1ccc(Cl)cc1N(CC(=O)NC1CC1)S(=O)(=O)c1ccc(C)c([N+](=O)[O-])c1	16	17	0	-25	10	8
Cc1cccc(NC(=O)C2(c3ccc([N+](=O)[O-])cc3)CCCC2)c1	0	27	0	41	48*	36*
Cc1ccc(-c2nc(C#N)c(NCCc3ccccn3)o2)cc1	-6	11	1	-5	1	-12
O=C(CSc1nnc(C2CC2)n1-c1ccccc1)N1CCNC1=O	-4	8	3	-18	0	-10
O=C(c1cc(COc2cccc(C(F)(F)F)c2)on1)N1CCC(c2ccncc2)CC1	-8	22	2	31	1	60*
COc1ccc(C(=O)Nc2cccc3cccnc23)cc1OC	-5	49*	2	-15	8	-15
O=C(CSc1cccc2cccnc12)Nc1ccc(S(=O)(=O)N2CCOCC2)cc1	-7	16	7	17	2	38*
NC(=O)c1cc([N+](=O)[O-])ccc1NCc1ccc(C(=O)O)cc1	19	49	-1	-3	6	-7
O=[N+]([O-])c1cc(NCCO)c(N2CCCCCC2)c2nonc12	-6	46*	0	-21	1	-4
CN1CCCCC(NC(=O)c2cccs2)C1=O (stereo not given)	20	nt	nt	nt	0	nt
Oc1ccc2ccccc2c1C=NCc1cn2ccsc2n1	-21	65*	3	-2	-1	-2
CCOc1c(Cl)cc(C(=O)Nc2ccccc2C(=O)O)cc1Cl	13	63*	10	-6	18	-3
O=C(Nc1cccc(-c2cn3ccccc3n2)c1)c1cccs1	-3	71*	3	2	2	-4
COc1ccc(OC)c(NC(=O)c2ccccc2NS(=O)(=O)c2cccc3cccnc23)c1	-5	64*	2	6	2	-9
Nc1cccc2c1C(=O)N(CCOc1ccccc1F)C2=O	-11	7	2	-4	3	-4
COc1cc(/C=C(/C#N)C(=O)Nc2ccccc2)c(Br)cc1OCc1ccc(C(=O)O)cc1	48	23	17	65*	22	59*
CC(C)(C)c1nc(SCC(=O)c2ccccc2)c2ccccc2n1	-16	20	6	-27	2	-36
COc1c(C)cc(Br)cc1C(=O)Nc1cccc(NC(=O)c2ccco2)c1	nt	11	11	6	nt	-14
O=C(CSc1cccc[n+]1[O-])Nc1cc([N+](=O)[O-])ccc1Cl	-5	43*	0	-23	0	-2

Screening results as filed in PubChem.
